The source of these data is paper PMC9315039 (Angewandte Chemie (International Ed. in English), 2022).

Read-outs that look alike come from different tables or passages of the source.

Assay [1] concerns the target T1, SIRT5 (Homo sapiens, UniProt Q9NXA8).
T1 sequence (Q9NXA8 34-310): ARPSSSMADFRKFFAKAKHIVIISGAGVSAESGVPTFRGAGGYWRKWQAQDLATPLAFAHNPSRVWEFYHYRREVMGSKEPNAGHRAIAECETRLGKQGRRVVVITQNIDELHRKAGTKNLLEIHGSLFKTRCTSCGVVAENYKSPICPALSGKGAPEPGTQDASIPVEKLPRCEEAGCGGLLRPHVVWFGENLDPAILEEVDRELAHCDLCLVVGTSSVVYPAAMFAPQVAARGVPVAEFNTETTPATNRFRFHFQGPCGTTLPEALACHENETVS
Kind of assay: End-point SIRT5 deglutarylase inhibition assay. Format: biochemical. The settings on record: Figure 1A; inhibitor 100 μM; NI = no inhibition. In a few lines: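 End-point deglutarylase assay using recombinant SIRT5 (150 nM) with Ac-LGKglut-AMC substrate (50 μM). Results are given as IC50 from dose-response curves (mean ± SD) or as %-inhibition at stated concentrations. Each value comes from at least two individual assays run in duplicate.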

For assay [2], the target named is T1, SIRT5. The assay can be described thus: Continuous SIRT5 enzyme inhibition assay. Format: biochemical. Put shortly: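 Continuous trypsin-coupled progression-curve assay with SIRT5 80 nM, NAD⁺ 500 μM, Ac-LGKglu-AMC 40 μM and trypsin 1.70 ng×μL⁻¹, run at several inhibitor concentrations. k_obs was plotted against inhibitor concentration and fitted to slow-binding mechanism A or B, giving Ki and rate constants.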

The target of a further assay is T2, SIRT5 in HEK293T cells (Homo sapiens, UniProt Q9NXA8).
T2 sequence (Q9NXA8 37-310): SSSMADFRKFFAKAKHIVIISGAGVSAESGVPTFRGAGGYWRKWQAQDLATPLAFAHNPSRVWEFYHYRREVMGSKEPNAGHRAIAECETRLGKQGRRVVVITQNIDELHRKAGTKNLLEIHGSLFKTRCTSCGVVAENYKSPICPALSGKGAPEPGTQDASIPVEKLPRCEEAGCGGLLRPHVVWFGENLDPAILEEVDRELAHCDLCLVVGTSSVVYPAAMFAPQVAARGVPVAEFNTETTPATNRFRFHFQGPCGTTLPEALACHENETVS
Kind of assay: Isothermal dose-response cellular thermal shift assay. The assay is classed as cell-based. In a few lines:
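ITDRF-CETSA in HEK293T cells. Cells were treated 2 h with test compound at 2.6 nM–10 μM, with a reference inhibitor at 10 μM as internal control. Samples were heated at 52 °C and soluble SIRT5 was detected by immunoblot. EC50 came from fitted dose-response curves (n≥2), and EC50s of masked/unmasked pairs were compared.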

Assay [3] deals with SIRT5 activity in HeLa cells. Kind of assay: Live cell imaging of SIRT5 activity. The settings on record: 10 μM inhibitor, co-treatment with labeled peptide substrate 250 µM, 6 hours. The assay is classed as cell-based. Put shortly: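 HeLa cells were co-treated with a dye-labeled succinylated peptide substrate and test compound at 10 μM. Mitochondrial SIRT5 desuccinylation triggers peptide self-assembly, and the resulting fluorescence was read in cells. This was single-concentration only, without dose-response.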

A further assay concerns SKM-1 cells. Kind of assay: MTT cell viability assay, SKM-1. Format: cell-based. The settings on record: concentrations up to 100 μM. Put shortly: (§1)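 Viability dose-response in cultured SKM-1, OCI-AML2, MOLM-13 (AML) and HEK293T cells, with concentrations up to 100 μM. GI50 was taken from dose-response curves. Data come from three individual assays performed in duplicate.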

For a further assay, the system named is HEK293T cells. Kind of assay: MTT cell viability assay, HEK293T. Format: cell-based, human. The settings on record: concentrations up to 100 μM. In a few lines: as §1

With `CCCCNC(=S)NCCCC[C@H](NS(=O)(=O)c1cccc(F)c1)C(=O)N[C@@H](Cc1c[nH]c2ccccc12)C(=O)NC1CCC1` [Compound 2], on SIRT5 [1], the “%-inhibition of SIRT5 deglutarylase activity at 100 μM” value was “did not show substantial inhibition”. Still for that read-out and setting: to `O=C(NC1CCC1)[C@H](Cc1c[nH]c2ccccc12)NC(=O)[C@H](CCCCNC(=S)NCCCO)NS(=O)(=O)c1cccc(F)c1` [Compound 3] belongs “did not show substantial inhibition”. Turning to `NC(=O)CCNC(=S)NCCCC[C@H](NS(=O)(=O)c1cccc(F)c1)C(=O)N[C@@H](Cc1c[nH]c2ccccc12)C(=O)NC1CCC1` [Compound 4], the inhibition constant Ki on SIRT5 [2] was “micromolar range”. In the case of `O=C1CC(CCNC(=S)NCCCC[C@H](NS(=O)(=O)c2cccc(F)c2)C(=O)N[C@@H](Cc2c[nH]c3ccccc23)C(=O)NC2CCC2)=NO1` [Compound 22], the concentration giving a half-maximal response (EC50) at SIRT5 in HEK293T cells was more than 10 µM. For the same molecule, the Ki at SIRT5 [2] (Ki) was approximately 0.1 µM. Regarding `O=C(NC1CCC1)[C@H](Cc1c[nH]c2ccccc12)NC(=O)[C@H](CCCCNC(=S)NCCc1nnn[nH]1)NS(=O)(=O)c1cccc(F)c1` [Compound 24], the “inhibition of SIRT5 activity in HeLa cells (fluorescence)” value in assay [3] is “inhibition of SIRT5 activity”. For the same molecule, in the assay with SKM-1 cells, the “decrease in viability of SKM-1 cells” value was “None of the acidic compounds 1, 16, and 24 caused substantial decrease in viability”. The half-maximal effective concentration (EC50) at SIRT5 in HEK293T cells was found to be 1.3 µM. The “decrease in viability of HEK293T cells” value in the assay on HEK293T cells was “None of the acidic compounds 1, 16, and 24 caused substantial decrease in viability”. On SIRT5 [2], the “Ki” value was “low nanomolar range”. On to `O=C(CCNC(=S)NCCCC[C@H](NS(=O)(=O)c1cccc(F)c1)C(=O)N[C@@H](Cc1c[nH]c2ccccc12)C(=O)NC1CCC1)NO` [Compound 27], for which the “Ki” value at SIRT5 [2] is on record as “micromolar range”.
